Experimental data published in ChEMBL document CHEMBL1144710, “epigenetic multiple ligands: mixed histone/protein methyltransferase, acetyltransferase, and class III deacetylase (sirtuin) inhibitors” (J Med Chem, 2008).
Calls of active or inactive are those of the source. Unless noted, no cut-off for these calls is given here.

How the values were obtained:
[1] = molecular target: T1, Histone-lysine N-methyltransferase SETD7 (Homo sapiens) (UniProt Q8WTS6); experiment: Inhibition of human recombinant SET7 assessed as histone H3 protein methylation at 100 uM
T1 sequence (whole entry): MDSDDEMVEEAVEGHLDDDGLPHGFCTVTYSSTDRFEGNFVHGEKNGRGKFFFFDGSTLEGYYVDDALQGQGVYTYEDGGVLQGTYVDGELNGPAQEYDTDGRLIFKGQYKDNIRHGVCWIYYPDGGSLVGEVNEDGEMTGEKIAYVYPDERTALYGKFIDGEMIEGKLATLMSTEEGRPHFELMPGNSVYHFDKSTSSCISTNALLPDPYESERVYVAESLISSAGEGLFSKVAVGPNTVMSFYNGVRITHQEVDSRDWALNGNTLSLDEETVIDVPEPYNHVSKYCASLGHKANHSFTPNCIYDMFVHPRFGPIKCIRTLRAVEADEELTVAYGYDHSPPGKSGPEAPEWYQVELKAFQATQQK
Method in brief: (§1)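 Recombinant enzymes (0.2 µg) with substrate (0.5 µg: Npl3p for PRMT1, PABP1 for CARM1, histone H3 for SET7), 0.5 µM [3H]AdoMet and 100 µM compound in PBS pH 7.4 with 3.3% v/v DMSO, 90 min at 30 °C. Products separated by 10% SDS-PAGE, transferred to PVDF, detected by fluorography on film overnight.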

U-937 [2] = experiment: Inhibition of histone H3K4 methylation in human U937 cells at 50 uM after 24 hrs; type: functional, cell-based
Method in brief: (§2)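 U937 cells treated at 50 µM for 24 h. Histones extracted with Triton buffer, then 0.2 M HCl overnight at 4 °C. 3–10 µg run on 15% SDS-PAGE and immunoblotted with anti-monomethyl-H3K4, monomethyl-H4R3 or dimethyl-H3R17 (1:500, overnight 4 °C), ECL detection. Loading controls: total H4 (H3K4), Ponceau Red (Arg marks).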

U-937 [3] = experiment: Inhibition of histone H3R17 methylation in human U937 cells at 50 uM after 24 hrs; type: functional, cell-based; method in brief: as §2
[4] = molecular target: Protein arginine N-methyltransferase 1 (Homo sapiens) (UniProt Q99873); experiment: Inhibition of human recombinant PRMT1 assessed as nuclear ribonucleoprotein Npl3p methylation at 100 uM; method in brief: as §1
[5] = molecular target: T2, NAD-dependent protein deacetylase sirtuin-2 (Homo sapiens) (UniProt Q8IXJ6); experiment: Inhibition of human SIRT2 at 25 uM
T2 sequence (whole entry): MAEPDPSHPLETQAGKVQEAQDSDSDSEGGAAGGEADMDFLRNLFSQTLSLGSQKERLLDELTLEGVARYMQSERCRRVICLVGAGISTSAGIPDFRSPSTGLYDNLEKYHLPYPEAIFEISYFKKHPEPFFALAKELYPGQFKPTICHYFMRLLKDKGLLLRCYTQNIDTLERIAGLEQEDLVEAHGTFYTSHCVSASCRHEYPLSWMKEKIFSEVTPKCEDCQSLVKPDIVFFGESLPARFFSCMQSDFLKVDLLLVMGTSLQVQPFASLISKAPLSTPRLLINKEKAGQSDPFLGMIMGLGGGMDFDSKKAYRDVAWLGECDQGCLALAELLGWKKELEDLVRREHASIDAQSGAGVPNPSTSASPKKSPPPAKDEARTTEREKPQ
Method in brief: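 Fluorescent two-stage assay. SIRT1 (1 U/well) or SIRT2 (5 U/well) with Fluor de Lys-SIRT1/2 substrate, NAD+ and compound at 25 µM, 37 °C for 2 h. Developer II containing nicotinamide then stopped the reaction and generated signal, read at ex 360/em 460 nm.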

Sequence of Protein arginine N-methyltransferase 1 (Homo sapiens) (Q99873 whole entry, looked up): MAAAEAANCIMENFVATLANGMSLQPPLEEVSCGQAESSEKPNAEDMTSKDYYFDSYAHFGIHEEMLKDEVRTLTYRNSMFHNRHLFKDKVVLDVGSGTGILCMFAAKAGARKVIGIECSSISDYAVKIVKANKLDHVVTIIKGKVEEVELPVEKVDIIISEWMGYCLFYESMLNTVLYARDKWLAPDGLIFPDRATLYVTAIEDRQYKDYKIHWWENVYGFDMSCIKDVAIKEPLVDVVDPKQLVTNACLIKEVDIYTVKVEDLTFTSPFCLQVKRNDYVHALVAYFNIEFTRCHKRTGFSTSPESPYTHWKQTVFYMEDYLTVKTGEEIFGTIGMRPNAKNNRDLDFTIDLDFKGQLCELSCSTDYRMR

## O=C1/C(=C/c2cc(Br)c(O)c(Br)c2)COC/C1=C\c1cc(Br)c(O)c(Br)c1
[1]
  Activity: Active
U-937 [2]
  Activity: Active
U-937 [3]
  Activity: Active
[4]
  Activity: Active
[5]
  inhibition: 67%
